ChEMBL document CHEMBL1124953, “Orally effective acid prodrugs of the beta-lactamase inhibitor sulbactam” (J Med Chem, 1990)

Legend:
[1] = Maximum Concentration of the compound.; assay type: ADME, organism-based; details: in vivo
In short: (§1)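 Male outbred CD rats (70-90 g), five per prodrug, given 10 mg/kg orally in CMC diluent. Orbital plexus blood into heparinized tubes, plasma sampled over 4 h. Plasma sulbactam quantified by synergistic agar-well bioassay: Pasteurella hemolytica (ATCC 43823) in Mueller-Hinton agar with ampicillin and triphenyltetrazolium chloride, 18 h at 37 °C. Standard curve 10-0.1 μg/mL in rat plasma, zone-size regression. AUC and Cmax from concentration-time plot.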

[2] = Area under curve (AUC) was determined; assay type: ADME; parameters: concentration or dose not given beside the values; in short: as §1

SMILES	Cmax [1]	AUC [2]
CC1(C)[C@H](C(=O)O)N2C(=O)C[C@H]2S1(=O)=O [SULBACTAM]	700 ng/mL	1400 ng·h/mL
CC(C)(C(=O)O)C(=O)OCOC(=O)[C@@H]1N2C(=O)C[C@H]2S(=O)(=O)C1(C)C	3900 ng/mL	6200 ng·h/mL
CC(C)(C)C(=O)OCOC(=O)[C@@H]1N2C(=O)C[C@H]2S(=O)(=O)C1(C)C [SULBACTAM PIVOXIL]	6200 ng/mL	8500 ng·h/mL
CC1(C)[C@H](C(=O)OCOC(=O)CCCCC(=O)O)N2C(=O)C[C@H]2S1(=O)=O	5200 ng/mL	7500 ng·h/mL
CC1(C)[C@H](C(=O)OCOC(=O)CCCCC(=O)OCc2ccccc2)N2C(=O)C[C@H]2S1(=O)=O	1600 ng/mL	2300 ng·h/mL
CC1(C)[C@H](C(=O)OCOC(=O)CCCC(=O)O)N2C(=O)C[C@H]2S1(=O)=O	8200 ng/mL	10000 ng·h/mL
CC1(C)[C@H](C(=O)OCOC(=O)CC(=O)O)N2C(=O)C[C@H]2S1(=O)=O	2000 ng/mL	3500 ng·h/mL
